Measured values as given in publication PMC8164216 (Pharmaceutical research, 2019).
“And” between values parts separate entries of the source, which are not always exact repeats. Identical values can stand only once. Marks after values point to notes of the source that are not given here.

Experiments:
[1] = Compartmental PK modeling with enterohepatic cycling and M-M elimination; assay type: in vivo, Female BALB/c mice; settings: for Vp: simultaneous fit of IV and oral data; for Vmax / Km: M-M elimination; for CLb: clearance to bile compartment; for Km: female, BALB/c, mouse, plasma, other: intravenous and oral, fitted simultaneously
Summary of the method: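 Female BALB/c mice (18–20 g) got the test compound in 20% w/v cyclodextrin in normal saline, by tail-vein IV (10, 50, 100 mg/kg) or oral gavage (100 mg/kg). Terminal cardiac blood (isoflurane, lithium heparin; n = 3–4/time point) was taken to 24 h, and plasma was assayed by LC/MS/MS. Naïve-pooled IV and oral data were fitted together by maximum likelihood to enterohepatic-cycling models with lag time and Michaelis-Menten elimination.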

MCT1 [2] = settings: cited from earlier work
MCT1 [3] = settings: murine 4T1 cells; cited from earlier work
MCT2 = settings: to a lesser extent than MCT1; cited from earlier work
[4] = Pharmacokinetic study in mice, non-compartmental analysis; assay type: in vivo, Female BALB/c mice
Summary of the method: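 Mice were dosed IV by tail vein (10, 50, 100 mg/kg) or by oral gavage (100 mg/kg), in 20% w/v cyclodextrin-saline. Plasma from terminal cardiac puncture (n = 3–4/time point; 15 min–24 h IV, 10 min–24 h oral) was quantified by LC/MS/MS (LLOQ 0.15 ng/mL). Naïve-pooled non-compartmental analysis assumed 19 g body weight. AUC was by trapezoidal method, extrapolated to infinity. Fold change is relative to the 10 mg/kg IV dose.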

[5] = breast tumor xenograft study; cited from earlier work
MCT1 [6] = target: T1, MCT1 (Mus musculus, UniProt P53986); test: Full TMDD model; assay type: in vivo, Female BALB/c mice
T1 sequence (P53986 1-493): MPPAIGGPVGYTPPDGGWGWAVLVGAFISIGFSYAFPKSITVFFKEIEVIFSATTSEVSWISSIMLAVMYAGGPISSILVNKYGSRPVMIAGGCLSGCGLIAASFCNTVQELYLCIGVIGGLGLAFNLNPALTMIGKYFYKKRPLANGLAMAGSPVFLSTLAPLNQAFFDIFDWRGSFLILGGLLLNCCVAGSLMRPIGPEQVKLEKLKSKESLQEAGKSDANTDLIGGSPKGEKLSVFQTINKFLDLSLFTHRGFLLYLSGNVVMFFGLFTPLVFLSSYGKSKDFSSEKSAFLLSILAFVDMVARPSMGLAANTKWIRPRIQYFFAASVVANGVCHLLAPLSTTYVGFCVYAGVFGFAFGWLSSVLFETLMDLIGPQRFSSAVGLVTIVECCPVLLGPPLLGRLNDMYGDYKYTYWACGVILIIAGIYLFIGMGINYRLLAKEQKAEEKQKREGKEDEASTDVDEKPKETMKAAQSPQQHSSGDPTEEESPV
T1 sequence (P18572 140-389 partner limits assumed): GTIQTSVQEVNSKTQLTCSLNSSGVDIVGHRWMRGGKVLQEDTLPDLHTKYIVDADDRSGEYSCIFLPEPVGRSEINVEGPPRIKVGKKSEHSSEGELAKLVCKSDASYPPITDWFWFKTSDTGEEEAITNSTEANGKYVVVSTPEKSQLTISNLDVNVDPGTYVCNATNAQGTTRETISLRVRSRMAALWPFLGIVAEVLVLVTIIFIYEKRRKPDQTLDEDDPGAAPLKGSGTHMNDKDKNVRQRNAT

[7] = Compartmental PK modeling, full TMDD model; assay type: in vivo, Female BALB/c mice
[8] = female, BALB/c, mouse, plasma, iv, 10 mg/kg
[9] = female, BALB/c, mouse, plasma, iv, 50 mg/kg
[10] = female, BALB/c, mouse, plasma, iv, 100 mg/kg
[11] = female, BALB/c, mouse, plasma, po, 100 mg/kg

CLd ([1]; Model A): 0.332 ± 0.064 (19.3) ml/h
F ([1]; Model A): 1.00 ± 0.003 (0.32)
ka ([1]; Model A): 3.39 ± 1.11 (32.7) h^−1
Vp ([1]; Model A (EHC model)): 48.6 ± 5.86 (12.1) ml
Vmax ([1]; Model A): 26.4 ± 8.30 (31.7) μg/h
CLb ([1]; Model A): 0.529 ± 0.074 (13.9) ml/h
ko ([1]; Model A, first-order rate constant of release from bile): 0.0015 ± 0.0004 ^a (29.0) h^−1
Tlag ([1]; Model A, fixed in final estimation): 5.92 (Fixed) h
CLd ([1]; Model B): 0.023 ± 0.003 (11.1) ml/h
F ([1]; Model B): 0.998 ± 0.003 (0.31)
ka ([1]; Model B): 5.13 ± 1.98 (38.6) h^−1
Vp ([1]; Model B (simplified EHC model)): 55.8 ± 5.20 (9.35) ml
Tlag.iv ([1]; Model B, IV): 6.00 ± 0.0006 (0.01) h
Vmax ([1]; Model B): 411 ± 42.0 (10.3) μg/h
CLb ([1]; Model B): 0.178 ± 0.019 (10.8) ml/h
Tlag.po ([1]; Model B, oral): 5.90 ± 0.06 (1.05) h
ko ([1]; Model B, zero-order rate constant of release from bile): 0.386 ± 0.146 ^b (37.9) ng/h
Km ([1]; Model A): 9.59 ± 4.63 µg/mL
Km ([1]; Model B): 385 ± 58 µg/mL
Vc/F ([4]; IV 10 mg/kg, mice (19 g)): 53.4 mL
AUC0−∞, fold change from the lowest IV dose ([4]; IV 50 mg/kg vs 10 mg/kg): 8.36 fold
CL, fold change from the lowest IV dose ([4]; IV 50 mg/kg vs 10 mg/kg): 0.50 fold
Cmax, fold change from the lowest IV dose ([4]; IV 50 mg/kg vs 10 mg/kg): 7.49 fold
Vss, fold change from the lowest IV dose ([4]; IV 50 mg/kg vs 10 mg/kg): 0.58 fold
t1/2, fold change from the lowest IV dose ([4]; IV 50 mg/kg vs 10 mg/kg): 0.89 fold
λz, fold change from the lowest IV dose ([4]; IV 50 mg/kg vs 10 mg/kg): 1.12 fold
Vc/F ([4]; IV 50 mg/kg, mice (19 g)): 31.0 mL
AUC0−∞, fold change from the lowest IV dose ([4]; IV 100 mg/kg vs 10 mg/kg): 17.5 fold
CL, fold change from the lowest IV dose ([4]; IV 100 mg/kg vs 10 mg/kg): 0.47 fold
Cmax, fold change from the lowest IV dose ([4]; IV 100 mg/kg vs 10 mg/kg): 13.6 fold
Vss, fold change from the lowest IV dose ([4]; IV 100 mg/kg vs 10 mg/kg): 0.65 fold
t1/2, fold change from the lowest IV dose ([4]; IV 100 mg/kg vs 10 mg/kg): 0.87 fold
λz, fold change from the lowest IV dose ([4]; IV 100 mg/kg vs 10 mg/kg): 1.16 fold
Vc/F ([4]; IV 100 mg/kg, mice (19 g)): 34.6 mL
AUC(0-inf) [4, 8]: 4940 ng·h/mL
Cmax [4, 8]: 4020 ng/mL
Vd [4, 8]: 0.0442 L
clearance [4, 8]: 0.773 mL/min
concentration at 24 h [4, 8]: 0.285 ng/mL
half-life [4, 8]: 2.91 h
k el [4, 8]: 6.61e-05 s⁻¹
AUC(0-inf) [4, 9]: 41300 ng·h/mL
Cmax [4, 9]: 30100 ng/mL
Vd [4, 9]: 0.0256 L
clearance [4, 9]: 0.383 mL/min
half-life [4, 9]: 2.6 h
k el [4, 9]: 7.39e-05 s⁻¹
AUC(0-inf) [4, 10]: 86400 ng·h/mL
Cmax [4, 10]: 54500 ng/mL
Vd [4, 10]: 0.0286 L
clearance [4, 10]: 0.367 mL/min
half-life [4, 10]: 2.51 h
k el [4, 10]: 7.64e-05 s⁻¹
bioavailability ([4]; female, BALB/c, mouse, plasma, oral, 100 mg/kg): 82.7%
AUC(0-inf) [4, 11]: 71400 ng·h/mL
Cmax [4, 11]: 30300 ng/mL
Tmax [4, 11]: 0.333 h
half-life [4, 11]: 4.46 h
k el [4, 11]: 4.33e-05 s⁻¹
CL/F ([4]; oral 100 mg/kg, mice (19 g)): 26.6 mL/h
Vc/F ([4]; oral 100 mg/kg, mice (19 g)): 171 mL
kon (MCT1 [6]; Model C, converted based on the molecular weight): 6.21 ± 5.92 (95. 3) μM^−1 h^−1
koff (MCT1 [6]; mouse): 0.00641 s⁻¹
ka ([7]; Model C): 34.4 ± 4.80 (14.0) h^−1
kpt ([7]; Model C): 0.302 ± 0.074 (24.7) h^−1
ktp ([7]; Model C): 0.452 ± 0.041 (9.12) h^−1
Vp ([7]; Model C (full TMDD model), fixed): 2.04 ml and 2.04 (Fixed) ml
SMILES: Cc1[nH]nc(C(F)(F)F)c1Cc1sc2c(c1C(=O)N1C[C@](C)(O)CO1)c(=O)n(C)c(=O)n2C(C)C [AZD3965, 5-[(4S)-4-hydroxy-4-methyl-1,2-oxazolidine-2-carbonyl]-1-isopropyl-3-methyl-6-{[3-methyl-5-(trifluoromethyl)-2H-pyrazol-4-yl]methyl}thieno[2,3-d]pyrimidine-2,4-dione]
Ki (MCT1 [2]): 1.6 nM
duration of inhibition of L-lactate uptake (MCT1 [3]): up to 5 h
pre-incubation period for maximal inhibition of L-lactate uptake (MCT1 [3]): 5 min
activity against MCT2 (MCT2): some activity
concentration in 4T1 tumor versus plasma [5]: 25.5 fold
Rtotal (total transporter concentration) (MCT1 [6]; Model C): 54.8 ± 4.90 μg/ml and 54.8 ± 4.90 (8.92) μg/ml
